pEC50: −log10 of the molar value. Calls of active or inactive are those of the source. The rule behind the calls is not given here.
Experiments:
[1] = test system: Pseudomonas aeruginosa; assay: Antimicrobial activity against Pseudomonas aeruginosa NCTC 6749 after 18 hrs by twofold serial microdilution method; assay type: functional, organism-based
[2] = test system: Vesicular stomatitis virus; assay: Antiviral activity against Vesicular stomatitis virus ATCC VR 1540 infected in African green monkey Vero 76 cells assessed as reduction of virus-plaque formation after 2 days by crystal violet staining; assay type: functional, organism-based; conditions: ATCC VR 1540, Vero, 48 h
[3] = test system: Vaccinia virus; assay: Antiviral activity against Human Vaccinia virus ATCC VR-1549 infected in African green monkey Vero 76 cells assessed as reduction of virus-plaque formation after 3 days by crystal violet staining; assay type: functional, organism-based; conditions: Orthopoxvirus vaccinia, ATCC VR-1549, Vero, 72 h
[4] = test system: Candida albicans; assay: Antimicrobial activity against Candida albicans ATCC 90028 after 24 hrs by twofold serial microdilution method; assay type: functional, organism-based
[5] = test system: Yellow fever virus; assay: Antiviral activity against Yellow fever virus 17D infected in BHK cells assessed as protection against virus-induced cytopathogenicity after 3 to 4 days by MTT assay; assay type: functional, cell-based
[6] = Cytotoxicity against African green monkey Vero 76 cells assessed as cell viability after 48 to 96 hrs by crystal violet staining; assay type: cell-based; conditions: chlorocebus sabaeus
[7] = test system: Escherichia coli; assay: Antimicrobial activity against Escherichia coli NCTC 8196 after 18 hrs by twofold serial microdilution method; assay type: functional, organism-based
[8] = test system: Human immunodeficiency virus 1; assay: Antiviral activity against HIV1 3B infected in human MT4 cells assessed as protection against virus-induced cytopathogenicity by MTT assay; assay type: functional, organism-based; conditions: Human immunodeficiency virus 1, 3B
[9] = test system: Mammalian orthoreovirus 1; assay: Antiviral activity against Reovirus type-1 ATCC VR-214 infected in BHK cells assessed as protection against virus-induced cytopathogenicity after 3 to 4 days by MTT assay; assay type: functional, cell-based; conditions: Mammalian orthoreovirus 1, ATCC VR-214, BHK
Procedure, shortened: (§1)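 Cells seeded in 96-well plates (BHK 5x10^4, MDBK 3x10^4 cells/well), grown overnight to confluence, infected at m.o.i. 0.01 (BHK for Reo-1, MDBK for BVDV); serial compound dilutions in maintenance medium with 0.5% inactivated FBS added after 1 h; viability by MTT after 3–4 days at 37°C; EC50 for 50% protection by linear regression.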

[10] = Antiviral activity against Bovine viral diarrhea virus 1-NADL ATCC VR-534 infected in MDBK cells assessed as protection against virus-induced cytopathogenicity after 3 to 4 days by MTT assay; assay type: functional, cell-based; conditions: Bovine viral diarrhea virus isolates and strains, ATCC VR-534, MDBK; procedure, shortened: as §1
[11] = test system: Coxsackievirus B5; assay: Antiviral activity against Human coxsackievirus B5 ATCC VR-29 infected in African green monkey Vero 76 cells assessed as reduction of virus-plaque formation after 3 days by crystal violet staining; assay type: functional, organism-based; conditions: Enterovirus B, ATCC VR-29, Vero, 72 h
Procedure, shortened: (§2)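 Plaque reduction: Vero-76 at 2x10^5 cells/well grown to confluent monolayers, infected 2 h at 50–100 PFU/well; after removing unadsorbed virus, overlay of D-MEM, 1% inactivated FBS, 0.75% methylcellulose with or without serial compound dilutions; 3 days at 37°C, fixed and stained with crystal violet in 50% ethanol, plaques counted; EC50 by linear regression.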

[12] = Cytotoxicity against BHK cells assessed as cell viability after 48 to 96 hrs by MTT assay; assay type: cell-based, Mesocricetus auratus; conditions: hamster
[13] = test system: Candida albicans; assay: Antimicrobial activity against Candida albicans ATCC 10231 after 24 hrs by twofold serial microdilution method; assay type: functional, organism-based
[14] = test system: Poliovirus 1; assay: Antiviral activity against Poliovirus type 1 ATCC VR-1562 infected in African green monkey Vero 76 cells assessed as reduction of virus-plaque formation after 2 days by crystal violet staining; assay type: functional, organism-based; conditions: Enterovirus C, ATCC VR-1562, Vero, 48 h
[15] = test system: Pseudomonas aeruginosa; assay: Antimicrobial activity against Pseudomonas aeruginosa ATCC 27863 after 18 hrs by twofold serial microdilution method; assay type: functional, organism-based
[16] = test system: Candida parapsilosis; assay: Antimicrobial activity against Candida parapsilosis ATCC 22019 after 24 hrs by twofold serial microdilution method; assay type: functional, organism-based
[17] = Cytotoxicity against bovine MDBK cells assessed as cell viability after 48 to 96 hrs by MTT assay; assay type: cell-based, Bos taurus; conditions: cattle
[18] = test system: Escherichia coli; assay: Antimicrobial activity against Escherichia coli ATCC 25922 after 18 hrs by twofold serial microdilution method; assay type: functional, organism-based
[19] = test system: Escherichia coli; assay: Antimicrobial activity against Escherichia coli ATCC 10538 after 18 hrs by twofold serial microdilution method; assay type: functional, organism-based
[20] = test system: Pseudomonas aeruginosa; assay: Antimicrobial activity against Pseudomonas aeruginosa ATCC 15442 after 18 hrs by twofold serial microdilution method; assay type: functional, organism-based
[21] = Cytotoxicity against human MT4 cells; assay type: cell-based
[22] = test system: Human alphaherpesvirus 1; assay: Antiviral activity against Human herpesvirus 1 KOS ATCC VR-1493 infected in African green monkey Vero 76 cells assessed as reduction of virus-plaque formation after 3 days by crystal violet staining; assay type: functional, organism-based; conditions: Human alphaherpesvirus 1, KOS ATCC VR1493, Vero, 72 h; procedure, shortened: as §2
[23] = test system: Bordetella bronchiseptica; assay: Antimicrobial activity against Bordetella bronchiseptica ATCC 4617 after 18 hrs by twofold serial microdilution method; assay type: functional, organism-based

With `FC(F)(F)c1cccc(NC(S)=NCCN2CCOCC2)c1` the Activity [1] was “inactive”, the pEC50 [2] was < 4.00 and the pEC50 [3] was < 4.00. The Activity [4] was “inactive”, the pEC50 [5] was < 4.00 and the CC50 [6] was > 100 µM. For the same compound, the Activity [7] was “inactive”, the pEC50 [8] was < 4.00 and the pEC50 [9] was < 4.00. For the same compound, the pEC50 [10] was < 4.00, the pEC50 [11] was < 4.00 and the CC50 [12] was > 100 µM. For the same compound, the Activity [13] was “inactive”, the pEC50 [14] was < 4.00 and the Activity [15] was “inactive”. The Activity [16] was “inactive”, the CC50 [17] was > 100 µM and the Activity [18] was “inactive”. The Activity [19] was “inactive”, the Activity [20] was “inactive” and the CC50 [21] was > 100 µM. For the same compound, the pEC50 [22] was < 4.00 and the Activity [23] was “inactive”.

With `CC[C@H]1CC[C@H](c2ccc(NC(=S)Nc3cccc(C(F)(F)F)c3)cc2)CC1` the Activity [1] was “inactive”, the pEC50 [2] was < 5.00 and the pEC50 [3] was < 5.00. The Activity [4] was “inactive”, the pEC50 [5] was < 5.00 and the CC50 [6] was 10 µM. For the same compound, the Activity [7] was “inactive”, the pEC50 [8] was < 4.41 and the pEC50 [9] was < 5.00. The pEC50 [10] was < 5.05, the pEC50 [11] was < 5.00 and the CC50 [12] was 10 µM. The Activity [13] was “inactive”, the pEC50 [14] was < 5.00 and the Activity [15] was “inactive”. The Activity [16] was “inactive”, the CC50 [17] was 9 µM and the Activity [18] was “inactive”. The Activity [19] was “inactive”, the Activity [20] was “inactive” and the CC50 [21] was 39 µM. For the same compound, the pEC50 [22] was < 5.00 and the Activity [23] was “inactive”.

In the case of `CCCC[C@H]1CC[C@H](c2ccc(NC(=S)Nc3cccc(C(F)(F)F)c3)cc2)CC1`, the Activity [1] was “inactive”, the pEC50 [2] was < 4.77 and the pEC50 [3] was < 4.77. The Activity [4] was “inactive”, the pEC50 [5] was < 5.02 and the CC50 [6] was 17 µM. For the same compound, the Activity [7] was “inactive”, the pEC50 [8] was < 4.66 and the pEC50 [9] was < 5.02. The pEC50 [10] was < 5.00, the pEC50 [11] was < 4.77 and the CC50 [12] was 9.5 µM. For the same compound, the Activity [13] was “inactive”, the pEC50 [14] was < 4.77 and the Activity [15] was “inactive”. For the same compound, the Activity [16] was “inactive”, the CC50 [17] was 10 µM and the Activity [18] was “inactive”. For the same compound, the Activity [19] was “inactive”, the Activity [20] was “inactive” and the CC50 [21] was 22 µM. The pEC50 [22] was < 4.77 and the Activity [23] was “inactive”.

Source: ChEMBL document CHEMBL3616436, “Synthesis, cytotoxicity and antimicrobial activity of thiourea derivatives incorporating 3-(trifluoromethyl)phenyl moiety” (Eur J Med Chem, 2015)
